ChEMBL document CHEMBL4359830, “Discovery and structure-activity relationship of novel diphenylthiazole derivatives as BTK inhibitor with potent activity against B cell lymphoma cell lines” (Eur J Med Chem, 2019)

Assays:
Raji [1] = experiment: Induction of apoptosis in human Raji cells assessed as early apoptotic cells at 3 uM measured after 15 mins by Annexin-V-APC staining-based flow cytometric analysis (reference value: 0.021 %); type: functional
Ramos [2] = experiment: Cell cycle arrest in human Ramos cells assessed as accumulation at G2/M phase at 0.1 uM measured after 48 hrs by propidium iodide/RNase staining based flow cytometric analysis (reference value: 5.98 %); type: functional
Raji [3] = experiment: Induction of apoptosis in human Raji cells assessed as viable cells at 1 uM measured after 15 mins by Annexin-V-APC staining-based flow cytometric analysis (reference value: 97.5 %); type: functional; conditions: 0.25 h, read-out: Activity
Ramos [4] = experiment: Cell cycle arrest in human Ramos cells assessed as accumulation at S phase at 1 uM measured after 48 hrs by propidium iodide/RNase staining based flow cytometric analysis (reference value: 56.35 %); type: functional
Raji [5] = experiment: Induction of apoptosis in human Raji cells assessed as necrotic cells at 1 uM measured after 15 mins by Annexin-V-APC staining-based flow cytometric analysis (reference value: 1.87 %); type: functional
Ramos [6] = experiment: Induction of apoptosis in human Ramos cells assessed as necrotic cells at 1 uM measured after 15 mins by Annexin-V-APC staining-based flow cytometric analysis (reference value: 1.50 %); type: functional
Raji [7] = experiment: Induction of apoptosis in human Raji cells assessed as late apoptotic cells at 0.1 uM measured after 15 mins by Annexin-V-APC staining-based flow cytometric analysis (reference value: 0.57 %); type: functional
Ramos [8] = experiment: Induction of apoptosis in human Ramos cells assessed as late apoptotic cells at 0.1 uM measured after 15 mins by Annexin-V-APC staining-based flow cytometric analysis (reference value: 1.85 %); type: functional
Ramos [9] = experiment: Induction of apoptosis in human Ramos cells assessed as early apoptotic cells at 1 uM measured after 15 mins by Annexin-V-APC staining-based flow cytometric analysis (reference value: 0.14 %); type: functional
Ramos [10] = experiment: Cell cycle arrest in human Ramos cells assessed as accumulation at S phase at 0.1 uM measured after 48 hrs by propidium iodide/RNase staining based flow cytometric analysis (reference value: 56.35 %); type: functional
Ramos [11] = experiment: Antiproliferative activity against human Ramos cells measured after 72 hrs by CCK-8 assay; type: functional, cell-based
Outline: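 Ramos or Raji cells in RPMI-1640 with 10% FBS and 1% penicillin-streptomycin at 37 °C, 5% CO2. Seeded at 2000–3000 cells/well one day before compound addition. Exposure 72 h, then CCK-8 with absorbance at 450 nm. […] Single-point inhibition at 40 µM reported as mean ± standard deviation.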

Raji [12] = experiment: Induction of apoptosis in human Raji cells assessed as early apoptotic cells at 1 uM measured after 15 mins by Annexin-V-APC staining-based flow cytometric analysis (reference value: 0.021 %); type: functional
Raji [13] = experiment: Cell cycle arrest in human Raji cells assessed as accumulation at G0/G1 phase at 0.1 uM measured after 48 hrs by propidium iodide/RNase staining based flow cytometric analysis (reference value: 48.68 %); type: functional
Ramos [14] = experiment: Induction of apoptosis in human Ramos cells assessed as viable cells at 0.1 uM measured after 15 mins by Annexin-V-APC staining-based flow cytometric analysis (reference value: 96.5 %); type: functional; conditions: 0.25 h, read-out: Activity
[15] = target: Tyrosine-protein kinase BTK (Homo sapiens, UniProt Q06187, C481S); experiment: Inhibition of human recombinant full length N-terminal His tagged BTK C481S mutant expressed in baculovirus infected Sf9 cells using poly (Glu,Tyr) 4:1 as substrate measured after 60 mins in presence of ATP by ADP-Glo kinase assay
Ramos [16] = experiment: Induction of apoptosis in human Ramos cells assessed as late apoptotic cells at 3 uM measured after 15 mins by Annexin-V-APC staining-based flow cytometric analysis (reference value: 1.85 %); type: functional
Ramos [17] = experiment: Cell cycle arrest in human Ramos cells assessed as accumulation at G0/G1 phase at 1 uM measured after 48 hrs by propidium iodide/RNase staining based flow cytometric analysis (reference value: 37.66 %); type: functional
Raji [18] = experiment: Induction of apoptosis in human Raji cells assessed as necrotic cells at 0.1 uM measured after 15 mins by Annexin-V-APC staining-based flow cytometric analysis (reference value: 1.87 %); type: functional
Raji [19] = experiment: Induction of apoptosis in human Raji cells assessed as necrotic cells at 5 uM measured after 15 mins by Annexin-V-APC staining-based flow cytometric analysis (reference value: 1.87 %); type: functional
Ramos [20] = experiment: Induction of apoptosis in human Ramos cells assessed as viable cells at 5 uM measured after 15 mins by Annexin-V-APC staining-based flow cytometric analysis (reference value: 96.5 %); type: functional; conditions: Homo sapiens, Ramos, 0.25 h; read-out: Activity
Raji [21] = experiment: Cell cycle arrest in human Raji cells assessed as accumulation at G2/M phase at 1 uM measured after 48 hrs by propidium iodide/RNase staining based flow cytometric analysis (reference value: 18.14 %); type: functional
[22] = target: Tyrosine-protein kinase BTK (Homo sapiens, UniProt Q06187); experiment: Inhibition of BTK in anti-IgM-stimulated human Raji cells assessed as decrease in auto-phosphorylation at Y223 residue after 48 hrs by Western blot analysis; type: cell-based
Outline: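 Cells were stimulated with anti-IgM and exposed to serial dilutions for 48 h. Lysis was in 2× Laemmli buffer with 2.5% β-mercaptoethanol at 4 °C for 15 min, then boiling for 5 min. Proteins were separated on 10% SDS-PAGE and moved to nitrocellulose. Blots were probed overnight (12–18 h, 4 °C) with phospho-BTK Tyr223, phospho-PLCγ2 Tyr1217 and β-actin antibodies (1:1000), then anti-rabbit HRP, with chemiluminescent detection.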

Raji [23] = experiment: Induction of apoptosis in human Raji cells assessed as necrotic cells at 3 uM measured after 15 mins by Annexin-V-APC staining-based flow cytometric analysis (reference value: 1.87 %); type: functional
Ramos [24] = experiment: Induction of apoptosis in human Ramos cells assessed as early apoptotic cells at 3 uM measured after 15 mins by Annexin-V-APC staining-based flow cytometric analysis (reference value: 0.14 %); type: functional
Raji [25] = experiment: Cell cycle arrest in human Raji cells assessed as accumulation at S phase at 1 uM measured after 48 hrs by propidium iodide/RNase staining based flow cytometric analysis (reference value: 33.18 %); type: functional
Ramos [26] = experiment: Induction of apoptosis in human Ramos cells assessed as viable cells at 1 uM measured after 15 mins by Annexin-V-APC staining-based flow cytometric analysis (reference value: 96.5 %); type: functional; conditions: 0.25 h, read-out: Activity
Raji [27] = experiment: Cell cycle arrest in human Raji cells assessed as accumulation at G2/M phase at 0.1 uM measured after 48 hrs by propidium iodide/RNase staining based flow cytometric analysis (reference value: 18.14 %); type: functional

Tyrosine-protein kinase BTK (Homo sapiens, UniProt Q06187), sequence (Q06187 whole entry): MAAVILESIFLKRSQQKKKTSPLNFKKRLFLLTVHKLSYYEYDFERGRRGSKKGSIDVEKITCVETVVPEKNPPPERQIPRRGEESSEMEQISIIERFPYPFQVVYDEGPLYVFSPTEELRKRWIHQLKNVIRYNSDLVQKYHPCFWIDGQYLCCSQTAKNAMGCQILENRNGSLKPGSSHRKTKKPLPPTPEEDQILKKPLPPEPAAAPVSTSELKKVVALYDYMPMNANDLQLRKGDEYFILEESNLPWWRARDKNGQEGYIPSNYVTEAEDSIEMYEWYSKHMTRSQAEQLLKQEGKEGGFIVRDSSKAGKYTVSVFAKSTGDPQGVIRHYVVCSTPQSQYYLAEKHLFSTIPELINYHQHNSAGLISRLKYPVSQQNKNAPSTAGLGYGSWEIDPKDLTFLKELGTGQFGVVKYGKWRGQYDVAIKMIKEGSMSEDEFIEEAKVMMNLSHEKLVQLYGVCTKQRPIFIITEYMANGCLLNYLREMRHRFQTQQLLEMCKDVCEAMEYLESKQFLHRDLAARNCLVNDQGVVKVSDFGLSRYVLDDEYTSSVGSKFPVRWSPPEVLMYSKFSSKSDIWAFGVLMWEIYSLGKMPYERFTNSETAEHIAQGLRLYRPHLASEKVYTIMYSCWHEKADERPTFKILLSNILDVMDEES
Tyrosine-protein kinase BTK (Homo sapiens, UniProt Q06187, C481S), sequence (Q06187 2-659 C481S limits assumed): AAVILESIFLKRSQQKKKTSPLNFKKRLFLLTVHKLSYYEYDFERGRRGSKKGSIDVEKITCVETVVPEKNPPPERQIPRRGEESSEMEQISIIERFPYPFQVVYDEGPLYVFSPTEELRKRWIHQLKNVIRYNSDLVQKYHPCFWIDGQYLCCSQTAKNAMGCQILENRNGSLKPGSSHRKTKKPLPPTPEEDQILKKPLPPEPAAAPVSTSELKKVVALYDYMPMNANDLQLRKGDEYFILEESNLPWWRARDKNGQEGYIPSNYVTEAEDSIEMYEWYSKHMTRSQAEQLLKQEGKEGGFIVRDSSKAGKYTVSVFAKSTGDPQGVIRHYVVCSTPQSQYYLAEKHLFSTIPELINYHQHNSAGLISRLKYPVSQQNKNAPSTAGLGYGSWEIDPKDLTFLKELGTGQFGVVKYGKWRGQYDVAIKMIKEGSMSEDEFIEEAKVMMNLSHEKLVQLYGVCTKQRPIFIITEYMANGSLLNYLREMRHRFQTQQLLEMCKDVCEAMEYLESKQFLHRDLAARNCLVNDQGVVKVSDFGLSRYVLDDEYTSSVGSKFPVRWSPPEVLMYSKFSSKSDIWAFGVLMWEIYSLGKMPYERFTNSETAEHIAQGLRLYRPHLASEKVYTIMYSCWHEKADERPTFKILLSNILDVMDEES

CN1CCN(c2ccc(Nc3nc(-c4cccc(NC(=O)c5ccc(F)c(Cl)c5)c4)sc3C(N)=O)cc2)CC1
Activity (Raji [1]): 0% | Activity (Ramos [2]): 8.33% | viability at 1 µM (Raji [3]): 97.6% | Activity (Ramos [4]): 33.13% | Activity (Raji [5]): 1.88% | Activity (Ramos [6]): 2.04% | Activity (Raji [7]): 0.44% | Activity (Ramos [8]): 1.88% | Activity (Ramos [9]): 0.051% | Activity (Ramos [10]): 51.54% | IC50 (Ramos [11]): 4.83 µM | Activity (Raji [12]): 0% | Activity (Raji [13]): 47.04% | viability at 0.1 µM (Ramos [14]): 96.4% | IC50 [15]: 0.061 µM | Activity (Ramos [16]): 6.43% | Activity (Ramos [17]): 55.48% | Activity (Raji [18]): 1.76% | Activity (Raji [19]): 32% | viability at 5 µM (Ramos [20]): 1.55% | Activity (Raji [21]): 24.53% | inhibition [22]: Dose-dependent effect | Activity (Raji [23]): 2.91% | Activity (Ramos [24]): 0.052% | Activity (Raji [25]): 21.47% | viability at 1 µM (Ramos [26]): 95.7% | Activity (Raji [27]): 19.33%
